# According to article PMC11295983 (ESMO Open, 2024):
# Like-named read-outs stand apart in the source and are kept apart here.
# How the values were obtained:
# [1] = test system: pFGFR2α; settings: based on in vivo experiments; no reference given; cited from earlier work
# [2] = test system: advanced malignancies; settings: monotherapy, cited from earlier work
# [3] = test system: patients with advanced malignancies; settings: monotherapy, parts 1 and 2; cited from earlier work
# [4] = test system: patients with advanced solid tumor malignancies; test: Safety and tolerability; format: in vivo, human
# Outline: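 Patients are ≥18 years with solid tumors that progressed after ≥1 prior line. They self-administer oral pemigatinib 9, 13.5 or 20 mg q.d. on 21-day cycles, continuous or intermittent, combined with chemotherapy, trastuzumab or anti-PD-1 antibody until progression or toxicity. Interruption and dose adjustment are allowed. AE frequency, duration and severity are summarized descriptively for patients receiving ≥1 dose.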
# [5] = molecular target: phosphorylated FGFR2α (Homo sapiens, UniProt P21802); format: cell-based
# Outline: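 Patients take oral pemigatinib once daily on 21-day cycles, continuous or intermittent, with combination therapy (e.g. i.v. docetaxel 75 mg/m² q3w, i.v. pembrolizumab 200 mg q3w). Steady-state trough is cycle 1 day 14, 0-24 h. Values are mean (SE) inhibition.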
# [6] = test system: advanced solid tumors; test: Investigator-assessed tumor response per RECIST v1.1, FIGHT-101 part 3; format: in vivo, human
# [7] = both the 9-mg and 13.5-mg doses of pemigatinib
# Chain of phosphorylated FGFR2α (P21802 431-767 limits assumed): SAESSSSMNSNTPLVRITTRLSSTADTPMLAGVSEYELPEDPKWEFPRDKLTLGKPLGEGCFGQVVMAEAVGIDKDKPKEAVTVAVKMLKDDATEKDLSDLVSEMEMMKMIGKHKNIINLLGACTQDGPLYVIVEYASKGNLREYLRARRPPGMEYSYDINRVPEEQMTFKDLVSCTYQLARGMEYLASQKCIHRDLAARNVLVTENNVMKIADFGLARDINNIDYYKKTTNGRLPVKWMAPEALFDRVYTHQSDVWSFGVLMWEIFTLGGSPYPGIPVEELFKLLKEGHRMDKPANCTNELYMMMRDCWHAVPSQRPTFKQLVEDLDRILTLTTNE
molecule,measurement,setting,value
CCN1C(=O)N(c2c(F)c(OC)cc(OC)c2F)Cc2cnc3[nH]c(CN4CCOCC4)cc3c21 [pemigatinib],IC50,[1],22.6 nM
same,Patients with partial responses (PRs),[2]; 128 patients in parts 1 or 2,9.4%
same,ORR among patients with FGFR mutations,[2]; parts 1 or 2,23.1%
same,ORR among patients with FGFR rearrangements,[2]; parts 1 or 2,25.0%
same,"Alopecia, patients",[3],31.3%
same,"Diarrhea, patients",[3],32.0%
same,"Dose reductions, patients",[3],4.6%
same,"Dry mouth, patients",[3],38.3%
same,"Fatigue, patients",[3],39.1%
same,"Hyperphosphatemia, patients",[3],75.0%
same,Patients who discontinued pemigatinib because of TEAEs,[3],10.2%
same,"Pemigatinib interruption used to manage TEAEs, patients",[3],51.6%
same,"Stomatitis, patients",[3],34.4%
pemigatinib + docetaxel [Pemi/doc],Alopecia (TEAE),[4]; pemigatinib 13.5 mg ID,3 (42.9) n (%)
same,Anemia (TEAE),[4]; pemigatinib 13.5 mg ID,4 (57.1) n (%)
same,Constipation (TEAE),[4]; pemigatinib 13.5 mg ID,3 (42.9) n (%)
same,Dehydration (TEAE),[4]; pemigatinib 13.5 mg ID,5 (71.4) n (%)
same,Diarrhea (TEAE),[4]; pemigatinib 13.5 mg ID,6 (85.7) n (%)
same,"Diarrhea TEAE, patients",[4]; pemigatinib 13.5 mg ID,85.7%
same,"Dose interruptions because of TEAEs, patients",[4]; pemigatinib 13.5 mg ID,42.9%
same,Dysgeusia (TEAE),[4]; pemigatinib 13.5 mg ID,3 (42.9) n (%)
same,Fatigue (TEAE),[4]; pemigatinib 13.5 mg ID,6 (85.7) n (%)
same,"Fatigue TEAE, patients",[4]; pemigatinib 13.5 mg ID,85.7%
same,Hyperphosphatemia (TEAE),[4]; pemigatinib 13.5 mg ID,6 (85.7) n (%)
same,"Hyperphosphatemia TEAE, patients",[4]; pemigatinib 13.5 mg ID,85.7%
same,Nausea (TEAE),[4]; pemigatinib 13.5 mg ID,4 (57.1) n (%)
same,Neutropenia (TEAE),[4]; pemigatinib 13.5 mg ID,3 (42.9) n (%)
same,"Stomatitis TEAE, patients",[4]; pemigatinib 13.5 mg ID,28.6%
same,"TEAEs related to the combination partner, patients",[4]; pemigatinib 13.5 mg ID,71.4%
same,Taste disorder (TEAE),[4]; pemigatinib 13.5 mg ID,3 (42.9) n (%)
same,Vomiting (TEAE),[4]; pemigatinib 13.5 mg ID,3 (42.9) n (%)
same,Weight decreased (TEAE),[4]; pemigatinib 13.5 mg ID,3 (42.9) n (%)
same,Inhibition of FGFR2α phosphorylation at trough of steady state,[5]; [7],exceeded 50%
same,ORR (95% CI),[6]; pemigatinib 13.5 mg ID,14.3%
same,"DOR, individual responder","[6]; urothelial tract/bladder cancer, FGF10 amplification",12.5 months
pemigatinib + gemcitabine + cisplatin [Pemi/gem/cis],Alanine aminotransferase increased (TEAE),[4]; Total (all pemigatinib doses),4 (50.0) n (%)
same,"Alopecia TEAE, patients",[4]; Total (all pemigatinib doses),12.5%
same,Anemia (TEAE),[4]; Total (all pemigatinib doses),8 (100.0) n (%)
same,Aspartate aminotransferase increased (TEAE),[4]; Total (all pemigatinib doses),4 (50.0) n (%)
same,Blood creatinine increased (TEAE),[4]; Total (all pemigatinib doses),5 (62.5) n (%)
same,Constipation (TEAE),[4]; Total (all pemigatinib doses),5 (62.5) n (%)
same,Dehydration (TEAE),[4]; Total (all pemigatinib doses),3 (37.5) n (%)
same,Diarrhea (TEAE),[4]; Total (all pemigatinib doses),4 (50.0) n (%)
same,Dizziness (TEAE),[4]; Total (all pemigatinib doses),3 (37.5) n (%)
same,"Dose interruptions because of TEAEs, patients",[4]; Total (all pemigatinib doses),87.5%
same,"Dose reductions because of TEAEs, patients",[4]; Total (all pemigatinib doses),12.5%
same,Dry mouth (TEAE),[4]; Total (all pemigatinib doses),3 (37.5) n (%)
same,Fatigue (TEAE),[4]; Total (all pemigatinib doses),5 (62.5) n (%)
same,Hyperphosphatemia (TEAE),[4]; Total (all pemigatinib doses),4 (50.0) n (%)
same,"Hyperphosphatemia TEAE, patients",[4]; Total (all pemigatinib doses),50.0%
same,Hypokalemia (TEAE),[4]; Total (all pemigatinib doses),3 (37.5) n (%)
same,Hyponatremia (TEAE),[4]; Total (all pemigatinib doses),4 (50.0) n (%)
same,Nausea (TEAE),[4]; Total (all pemigatinib doses),5 (62.5) n (%)
same,Neutropenia (TEAE),[4]; Total (all pemigatinib doses),4 (50.0) n (%)
same,"Pemigatinib-related TEAEs, patients",[4]; Total (all pemigatinib doses),87.5%
same,Stomatitis (TEAE),[4]; Total (all pemigatinib doses),3 (37.5) n (%)
same,"TEAEs related to the combination partner, patients",[4]; Total (all pemigatinib doses),100.0%
same,Thrombocytopenia (TEAE),[4]; Total (all pemigatinib doses),5 (62.5) n (%)
same,Vomiting (TEAE),[4]; Total (all pemigatinib doses),3 (37.5) n (%)
same,White blood cell count decreased (TEAE),[4]; Total (all pemigatinib doses),4 (50.0) n (%)
same,"Anemia TEAE, patients",[4]; pemigatinib 13.5 mg ID,100.0%
same,Inhibition of FGFR2α phosphorylation at trough of steady state,[5]; pemigatinib 13.5 mg ID,31%
same,ORR (95% CI),[6]; Total (all pemigatinib doses),37.5%
same,"DOR, individual responder","[6]; pemigatinib 13.5 mg ID, anal cancer, no detectable FGF/FGFR alterations",5.8 months
same,"DOR, individual responder","[6]; pemigatinib 13.5 mg ID, ovarian cancer, no detectable FGF/FGFR alterations",6.6 months
pemigatinib + pembrolizumab [Pemi/pembro],Alanine aminotransferase increased (TEAE),[4]; Total (all pemigatinib doses),8 (30.8) n (%)
same,Alopecia (TEAE),[4]; Total (all pemigatinib doses),11 (42.3) n (%)
same,Anemia (TEAE),[4]; Total (all pemigatinib doses),12 (46.2) n (%)
same,Aspartate aminotransferase increased (TEAE),[4]; Total (all pemigatinib doses),8 (30.8) n (%)
same,Decreased appetite (TEAE),[4]; Total (all pemigatinib doses),11 (42.3) n (%)
same,Diarrhea (TEAE),[4]; Total (all pemigatinib doses),12 (46.2) n (%)
same,"Dose interruptions because of TEAEs, patients",[4]; Total (all pemigatinib doses),57.7%
same,"Dose reductions because of TEAEs, patients",[4]; Total (all pemigatinib doses),7.7%
same,Dry eye (TEAE),[4]; Total (all pemigatinib doses),8 (30.8) n (%)
same,Dry mouth (TEAE),[4]; Total (all pemigatinib doses),9 (34.6) n (%)
same,"Fatigue TEAE, patients",[4]; Total (all pemigatinib doses),26.9%
same,Hyperphosphatemia (TEAE),[4]; Total (all pemigatinib doses),19 (73.1) n (%)
same,"Pemigatinib-related TEAEs, patients",[4]; Total (all pemigatinib doses),88.5%
same,Stomatitis (TEAE),[4]; Total (all pemigatinib doses),9 (34.6) n (%)
same,"TEAEs related to the combination partner, patients",[4]; Total (all pemigatinib doses),69.2%
same,"Alopecia TEAE, patients",[4]; pemigatinib 13.5 mg CD,55.6%
same,"Dry mouth TEAE, patients",[4]; pemigatinib 13.5 mg CD,55.6%
same,"Hyperphosphatemia TEAE, patients",[4]; pemigatinib 13.5 mg CD,55.6%
same,"Hyperphosphatemia TEAE, patients",[4]; pemigatinib 13.5 mg ID,78.6%
same,Inhibition of FGFR2α phosphorylation at trough of steady state,[5]; [7],exceeded 50%
same,ORR (95% CI),[6]; Total (all pemigatinib doses),26.9%
same,"DOR, individual responder","[6]; pemigatinib 13.5 mg ID, urothelial tract/bladder cancer, FGFR3 p.S249C mutation",50.3 months
pemigatinib + retifanlimab [Pemi/reti],Alopecia (TEAE),[4]; Total (all pemigatinib doses),6 (33.3) n (%)
same,Dehydration (TEAE),[4]; Total (all pemigatinib doses),8 (44.4) n (%)
same,Diarrhea (TEAE),[4]; Total (all pemigatinib doses),7 (38.9) n (%)
same,Dry mouth (TEAE),[4]; Total (all pemigatinib doses),9 (50.0) n (%)
same,Fatigue (TEAE),[4]; Total (all pemigatinib doses),11 (61.1) n (%)
same,Hyperphosphatemia (TEAE),[4]; Total (all pemigatinib doses),11 (61.1) n (%)
same,"Hyperphosphatemia TEAE, patients",[4]; Total (all pemigatinib doses),61.1%
same,Hypomagnesemia (TEAE),[4]; Total (all pemigatinib doses),6 (33.3) n (%)
same,"Pemigatinib-related TEAEs, patients",[4]; Total (all pemigatinib doses),94.4%
same,Stomatitis (TEAE),[4]; Total (all pemigatinib doses),12 (66.7) n (%)
same,"Stomatitis TEAE, patients",[4]; Total (all pemigatinib doses),66.7%
same,"TEAEs related to the combination partner, patients",[4]; Total (all pemigatinib doses),88.9%
same,"Stomatitis TEAE, patients",[4]; pemigatinib 13.5 mg CD,77.8%
same,ORR (95% CI),[6]; Total (all pemigatinib doses),11.1%
same,"DOR, individual responder","[6]; pemigatinib 13.5 mg CD, ovarian cancer, no detectable FGF/FGFR alterations",4.2 months
same,"DOR, individual responder","[6]; pemigatinib 13.5 mg CD, urothelial cancer, FGF3/4/19 amplification",8.3 months
pemigatinib + trastuzumab [Pemi/tras],Alopecia (TEAE),[4]; pemigatinib 13.5 mg ID,5 (83.3) n (%)
same,"Alopecia TEAE, patients",[4]; pemigatinib 13.5 mg ID,83.3%
same,Anemia (TEAE),[4]; pemigatinib 13.5 mg ID,2 (33.3) n (%)
same,Constipation (TEAE),[4]; pemigatinib 13.5 mg ID,2 (33.3) n (%)
same,Cough (TEAE),[4]; pemigatinib 13.5 mg ID,4 (66.7) n (%)
same,Decreased appetite (TEAE),[4]; pemigatinib 13.5 mg ID,3 (50.0) n (%)
same,Diarrhea (TEAE),[4]; pemigatinib 13.5 mg ID,3 (50.0) n (%)
same,Dry eye (TEAE),[4]; pemigatinib 13.5 mg ID,2 (33.3) n (%)
same,Dry mouth (TEAE),[4]; pemigatinib 13.5 mg ID,4 (66.7) n (%)
same,Dyspepsia (TEAE),[4]; pemigatinib 13.5 mg ID,2 (33.3) n (%)
same,Dyspnea (TEAE),[4]; pemigatinib 13.5 mg ID,2 (33.3) n (%)
same,Epistaxis (TEAE),[4]; pemigatinib 13.5 mg ID,2 (33.3) n (%)
same,Fatigue (TEAE),[4]; pemigatinib 13.5 mg ID,2 (33.3) n (%)
same,"Fatigue TEAE, patients",[4]; pemigatinib 13.5 mg ID,33.3%
same,Headache (TEAE),[4]; pemigatinib 13.5 mg ID,2 (33.3) n (%)
same,Hyperphosphatemia (TEAE),[4]; pemigatinib 13.5 mg ID,5 (83.3) n (%)
same,"Hyperphosphatemia TEAE, patients",[4]; pemigatinib 13.5 mg ID,83.3%
same,Nausea (TEAE),[4]; pemigatinib 13.5 mg ID,2 (33.3) n (%)
same,"Pemigatinib-related TEAEs, patients",[4]; pemigatinib 13.5 mg ID,83.3%
same,Pyrexia (TEAE),[4]; pemigatinib 13.5 mg ID,2 (33.3) n (%)
same,Sinusitis (TEAE),[4]; pemigatinib 13.5 mg ID,3 (50.0) n (%)
same,Stomatitis (TEAE),[4]; pemigatinib 13.5 mg ID,2 (33.3) n (%)
same,"TEAEs related to the combination partner, patients",[4]; pemigatinib 13.5 mg ID,50.0%
same,Taste disorder (TEAE),[4]; pemigatinib 13.5 mg ID,2 (33.3) n (%)
same,Upper respiratory tract infection (TEAE),[4]; pemigatinib 13.5 mg ID,2 (33.3) n (%)
same,Inhibition of FGFR2α phosphorylation at trough of steady state,[5]; [7],exceeded 50%
same,ORR (95% CI),[6]; pemigatinib 13.5 mg ID,0%
